Measurements taken from PubChem BioAssay.
Results filed as inconclusive are left out.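 How the source made its calls, unless noted: active means viability increase at or above a cutoff of the median across tested compounds plus 3 SD (cut at about 8.5% in these data, passing the limit was not always enough); inconclusive means some gains above the cutoff, reason not given; inactive means the rest.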

Key:
[1] = S. cerevisiae growth inhibition in permissive medium (OD615), pilot counter-assay for S. cerevisiae lifespan shortening project, permissive growth control (AID 705;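 active means growth inhibition above 25% in both replicates, a cutoff set 3 SD above the mean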); settings: OD615, 24 h, at 10 µM, hits give high values
How it was run: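 Timing: 24 h exposure, 30 °C / Material: Saccharomyces cerevisiae strain carrying genetically modified DeaD replicative-lifespan system / Signal: OD at 615 nm / Compound: 10 µM single dose, 0.25% DMSO / Medium: SC raffinose/galactose permissive medium / Evaluation: reduction in yeast growth (OD615)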

[2] = S. cerevisiae growth inhibition in restrictive medium, OD615, pilot screen, restrictive growth control, yeast lifespan reduction project (AID 706;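 active means growth inhibition above a set limit, 3 SD over mean compound inhibition, in both replicates, cut at about 43% in these data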;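 further: modified DeaD lifespan yeast strain shifted to restrictive glucose medium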); settings: OD615, 48 h, at 10 µM, hits give high values
How it was run: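 System: Engineered S. cerevisiae DeaD strain | Detection: OD615 | Buffer or medium: CSMM-D glucose medium | Doses: 10 µM compound, 0.25% DMSO | Timing: 4 h pre-growth plus 48 h compound exposure, 30 °C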

[3] = doxorubicin toxicity protection in MRP-1 cells – H69AR cells, CellTiter-Glo, duplicate, MRP-1 activator project, pilot screen (AID 807); settings: H69AR viability with doxorubicin, CellTiter-Glo luminescence; at 10 µM; hits give high values;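 further: compound pretreatment 18-22 h then 72 h combined with doxorubicin; 0% = doxorubicin alone and 100% = vehicle without doxorubicin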
[4] = viability of HCT116 without oncogenic beta-catenin – human colon tumor cells, pilot screen (AID 823;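 active means cell viability at or below a set limit in both duplicate runs, the limit being the all-compound median minus 4 SD, cut at about 23% in these data, passing the limit was not always enough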;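 further: 0% = wells killed by 20 µM Hyamine and 100% = untreated DMSO cell wells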); settings: HCT116 beta-catenin knockout viability, CellTiter-Glo, 60 h; at 10 µM; hits give low values
[5] = RAM pathway blockade in budding yeast – dse1pr::URA3 reporter, 5-FOA selection, pilot screen (AID 869;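 active means inhibition over a set limit, the all-compound mean plus 3 SD, in both replicate runs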;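 further: 0% = DMSO wells with no growth and 100% = 10 µM 1-NA-PP1 with full growth; RAM network block rescues cells from 5-FOA so hits raise OD615 growth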); settings: S. cerevisiae dse1pr::URA3 5-FOA growth, OD615, 2 d; at 10 µM; hits give high values; strain carries analog-sensitive mutant Cbk1 kinase
[6] = RAM signaling pathway blockade in yeast – S. cerevisiae, Pdr1DBD-CYC8 efflux-inhibited sensitized strain, primary screen (AID 1298;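 active means RAM network inhibition above 8.4% in each of two replicates, 3 SD over the compound average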;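 further: 0% = DMSO untreated cells without growth and 100% = 10 µM 1-NA-PP1 full growth; higher means more yeast growth rescued from 5-FOA killing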); settings: S. cerevisiae cbk1-as DSE1-URA3 strain, 5-FOA growth OD615, 2 d; at 50 µM; hits give high values

O=C(NCc1cccs1)C1CCCN(S(=O)(=O)c2ccc3c(c2)OCO3)C1 (centres undefined)
inactive: growth inhibition [1] -20.3% | growth inhibition [2] -1.21% | viability increase [3] -3.16% | viability [4] 90.8% | inhibition [5] 1.46% | RAM network inhibition [6] 3.17%

Cc1cccc(NC(=O)Cn2cnc3c(cnn3-c3ccc(F)cc3)c2=O)c1C
inactive: growth inhibition [1] -1.04% | growth inhibition [2] -2.65% | viability increase [3] -8.31% | viability [4] 29.6% | inhibition [5] 0.735% | RAM network inhibition [6] 2.47%

CCCn1cc(S(=O)(=O)CC(=O)N2CCc3ccccc32)c2ccccc21
inactive: growth inhibition [1] -14.9% | growth inhibition [2] -8.48% | viability increase [3] -5.64% | viability [4] 96.9% | inhibition [5] 4.21% | RAM network inhibition [6] 5.15%

CC(C)(C)NS(=O)(=O)c1ccc(OCC(=O)Nc2ccc3c(c2)OCCO3)cc1
inactive: growth inhibition [1] -11.5% | growth inhibition [2] -8.28% | viability increase [3] -0.9% | viability [4] 102% | inhibition [5] 2.62% | RAM network inhibition [6] 7.73%

N#Cc1c2n(cnc1=O)CCCCC2
inactive: growth inhibition [1] -15.7% | growth inhibition [2] 3.32% | viability increase [3] -1.5% | viability [4] 100% | inhibition [5] 0.835% | RAM network inhibition [6] 3.53%

COc1cccc(C(=O)Nc2ccc(-c3nc4ccccc4o3)c(O)c2)c1
inactive: growth inhibition [1] -13.4% | growth inhibition [2] -12.1% | viability increase [3] -4.28% | viability [4] 30.4% | inhibition [5] 3.71% | RAM network inhibition [6] 3.99%

Cc1cc(NC(=O)Cn2c(=O)n(Cc3ccccc3)c(=O)c3ccccc32)no1
inactive: growth inhibition [1] -5.91% | growth inhibition [2] -24.7% | viability increase [3] -5.98% | viability [4] 51.5% | inhibition [5] 1.32% | RAM network inhibition [6] 6.47%

OC(COCc1cccs1)CN1CCN(c2ccccn2)CC1 (centres undefined)
inactive: growth inhibition [1] -19.5% | growth inhibition [2] -7.78% | viability increase [3] -1.3% | viability [4] 101% | inhibition [5] 2.32% | RAM network inhibition [6] 4.89%

Cc1c(C(=O)N(C)Cc2ccccc2)oc2ccc(S(=O)(=O)N3CCCC3)cc12
inactive: growth inhibition [1] -18.8% | growth inhibition [2] -11.4% | viability increase [3] -5.85% | viability [4] 54.3% | inhibition [5] 0.18% | RAM network inhibition [6] 4.09%

O=C(NCc1nc2ccccc2[nH]1)c1ccc(S(=O)(=O)N2CCOCC2)cc1
inactive: growth inhibition [1] -9.52% | growth inhibition [2] -0.75% | viability increase [3] -2.83% | viability [4] 85.8% | inhibition [5] 1.77% | RAM network inhibition [6] 3.06%

COc1cc2[nH]c(=O)n(CCC(=O)N3CCN(c4cccc(C)c4C)CC3)c(=O)c2cc1OC
inactive: growth inhibition [1] 2.25% | growth inhibition [2] -5.83% | viability increase [3] -5.18% | viability [4] 84.2% | inhibition [5] 0.615% | RAM network inhibition [6] 5.67%

Clc1cccc(CSc2nnc([C@@H]3CCCN3)o2)c1
inactive: growth inhibition [1] -7.24% | growth inhibition [2] -0.015% | viability increase [3] -3.16% | viability [4] 98.9% | inhibition [5] -0.08% | RAM network inhibition [6] 0.26%

CCCSc1nc(N)c2c3c(sc2n1)CN(C)CC3
inactive: growth inhibition [1] -25% | growth inhibition [2] -3.27% | viability increase [3] -2.7% | viability [4] 80.9% | inhibition [5] 1.02% | RAM network inhibition [6] 6.8%

CCOC(=O)N1CCC(NC(=O)C(Cc2ccccc2)NC(=O)C2CCCCC2)CC1 (centres undefined)
inactive: growth inhibition [1] -1.7% | growth inhibition [2] 3.73% | viability increase [3] -2.92% | viability [4] 100% | inhibition [5] 0.04% | RAM network inhibition [6] 6.59%

COc1ccc(C2c3c(oc4ccccc4c3=O)C(=O)N2c2ccccn2)cc1OC (centres undefined)
inactive: growth inhibition [1] -10.4% | growth inhibition [2] -11.2% | viability increase [3] -6.93% | viability [4] 72.7% | inhibition [5] 2.8% | RAM network inhibition [6] 2.68%

CSc1nc(SCC(=O)NCc2ccco2)c2c3c(sc2n1)COC(C)(C)C3
inactive: growth inhibition [1] -11.7% | growth inhibition [2] -6.08% | viability increase [3] -8.04% | viability [4] 33.9% | inhibition [5] 2.8% | RAM network inhibition [6] 7.62%

O=C(CN(CC(=O)N1CCOCC1)S(=O)(=O)c1ccc(Br)s1)N1CCOCC1
inactive: growth inhibition [1] 5.73% | growth inhibition [2] -2.16% | viability increase [3] -3.71% | viability [4] 98% | inhibition [5] -0.32% | RAM network inhibition [6] 0.11%

c1cncc(CNc2c3c(nc4nnnn24)CCCC3)c1
inactive: growth inhibition [1] -7.77% | growth inhibition [2] -8.93% | viability increase [3] -2.59% | viability [4] 90% | inhibition [5] 0.45% | RAM network inhibition [6] -0.36%

COc1cc(OC)cc(C(=O)Nc2cc(NC(=O)c3ccco3)ccc2OC)c1
inactive: growth inhibition [1] -15.4% | growth inhibition [2] 3.21% | viability increase [3] -5.63% | viability [4] 88.8% | inhibition [5] 1.21% | RAM network inhibition [6] 2.66%
